According to ChEMBL document CHEMBL4330063, “New naphthopyran analogues of LY290181 as potential tumor vascular-disrupting agents” (Eur J Med Chem, 2019):
Values belong to the compound of their own block, whether it stands above or below them. Active and inactive are the calls of the source. The calls are words filed in the database; no cut-off is given here.

Assays:
518A2 [1] = experiment: Antiproliferative activity against human 518A2 cells after 72 hrs by MTT assay; assay type: functional, cell-based; conditions: for IC50: 518A2, 72 h
Summary of the method: (§1)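 MTT read-out after 72 h of continuous exposure. Viability is expressed as percentage of viable cells relative to untreated controls. IC50 comes from dose-response curves. Values are means±SD of four independent experiments (two for some entries). DMSO was below 1%, with vehicle controls at equal DMSO. Precipitation was excluded spectrometrically and microscopically.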

HT-29 [2] = experiment: Antiproliferative activity against human HT-29 cells after 72 hrs by MTT assay; assay type: functional, cell-based; conditions: HT-29, 72 h; summary of the method: as §1
A2780 = experiment: Antiproliferative activity against human A2780 cells after 72 hrs by SRB assay; assay type: functional, cell-based; conditions: A2780, 72 h
Summary of the method: (§2)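 Ovarian A2780 and cisplatin-resistant A2780cis cells were exposed for 72 h and stained with SRB. IC50 comes from dose-response curves, as means±SD of three independent experiments. Final DMSO was below 1%, with matched vehicle controls.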

[3] = Antiproliferative activity against human A2780cis cells after 72 hrs by SRB assay; assay type: functional, cell-based; summary of the method: as §2
DLD-1 = experiment: Antiproliferative activity against human DLD1 cells after 72 hrs by MTT assay; assay type: functional, cell-based; conditions: DLD-1, 72 h; summary of the method: as §1
EA.hy 926 = experiment: Antiproliferative activity against human EAhy926 cells after 72 hrs by MTT assay; assay type: functional, cell-based; conditions: EA.hy 926, 72 h; summary of the method: as §1
PANC-1 = experiment: Antiproliferative activity against human PANC1 cells after 72 hrs by MTT assay; assay type: functional, cell-based; conditions: PANC-1, 72 h; summary of the method: as §1
HCT-116 = experiment: Antiproliferative activity against human HCT116 cells after 72 hrs by MTT assay; assay type: functional, cell-based; conditions: HCT-116, 72 h; summary of the method: as §1
[4] = Antiproliferative activity against human KB-V1/Vbl cells after 72 hrs by MTT assay; assay type: functional, cell-based; summary of the method: as §1
[5] = Antiproliferative activity against human MCF7/Topo cells after 72 hrs by MTT assay; assay type: functional, cell-based; summary of the method: as §1
HT-29 [6] = experiment: Cell cycle arrest in human HT-29 cells assessed as accumulation of cells at sub G1 phase at 100 nM after 24 hrs by propidium iodide staining-based flow cytometric analysis (reference value: 1.2 +/- 0.3%); assay type: functional
HT-29 [7] = experiment: Cell cycle arrest in human HT-29 cells assessed as accumulation of cells at sub G1 phase at 250 nM after 24 hrs by propidium iodide staining-based flow cytometric analysis (reference value: 1.2 +/- 0.3%); assay type: functional
HT-29 [8] = experiment: Cell cycle arrest in human HT-29 cells assessed as accumulation of cells at sub G1 phase at 350 nM after 24 hrs by propidium iodide staining-based flow cytometric analysis (reference value: 1.2 +/- 0.3%); assay type: functional
HT-29 [9] = experiment: Cell cycle arrest in human HT-29 cells assessed as accumulation of cells at G1 phase at 100 nM after 24 hrs by propidium iodide staining-based flow cytometric analysis (reference value: 75.1 +/- 1.1%); assay type: functional
HT-29 [10] = experiment: Cell cycle arrest in human HT-29 cells assessed as accumulation of cells at G1 phase at 250 nM after 24 hrs by propidium iodide staining-based flow cytometric analysis (reference value: 75.1 +/- 1.1%); assay type: functional
HT-29 [11] = experiment: Cell cycle arrest in human HT-29 cells assessed as accumulation of cells at G1 phase at 350 nM after 24 hrs by propidium iodide staining-based flow cytometric analysis (reference value: 75.1 +/- 1.1%); assay type: functional
HT-29 [12] = experiment: Cell cycle arrest in human HT-29 cells assessed as accumulation of cells at S phase at 100 nM after 24 hrs by propidium iodide staining-based flow cytometric analysis (reference value: 12.3 +/- 0.4%); assay type: functional
HT-29 [13] = experiment: Cell cycle arrest in human HT-29 cells assessed as accumulation of cells at S phase at 250 nM after 24 hrs by propidium iodide staining-based flow cytometric analysis (reference value: 12.3 +/- 0.4%); assay type: functional
HT-29 [14] = experiment: Cell cycle arrest in human HT-29 cells assessed as accumulation of cells at S phase at 350 nM after 24 hrs by propidium iodide staining-based flow cytometric analysis (reference value: 12.3 +/- 0.4%); assay type: functional
HT-29 [15] = experiment: Cell cycle arrest in human HT-29 cells assessed as accumulation of cells at G2/M phase at 100 nM after 24 hrs by propidium iodide staining-based flow cytometric analysis (reference value: 11.4 +/- 1.4%); assay type: functional
HT-29 [16] = experiment: Cell cycle arrest in human HT-29 cells assessed as accumulation of cells at G2/M phase at 250 nM after 24 hrs by propidium iodide staining-based flow cytometric analysis (reference value: 11.4 +/- 1.4%); assay type: functional
HT-29 [17] = experiment: Cell cycle arrest in human HT-29 cells assessed as accumulation of cells at G2/M phase at 350 nM after 24 hrs by propidium iodide staining-based flow cytometric analysis (reference value: 11.4 +/- 1.4%); assay type: functional
Chorioallantoic membrane [18] = experiment: Antiangiogenic activity in Leghorn chicken embryo chorioallantoic membrane assessed as disruption of smaller blood vessels at 5 nmol after 6 hrs by light microscopic analysis; assay type: functional, tissue-based; conditions: Gallus gallus
Summary of the method: (§3)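 Fertilized chicken eggs, CAM assay. Compound was applied topically into a small silicon foil ring placed on the CAM. The membrane and its extraembryonal blood vessels were monitored over 24 h, with observations at 6 h and 24 h post application.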

Chorioallantoic membrane [19] = experiment: Antiangiogenic activity in Leghorn chicken embryo chorioallantoic membrane assessed as induction of hemorrhages at 5 nmol after 6 hrs by light microscopic analysis; assay type: functional, tissue-based; conditions: Gallus gallus; summary of the method: as §3
Chorioallantoic membrane [20] = experiment: Antiangiogenic activity in Leghorn chicken embryo chorioallantoic membrane assessed as induction of hemorrhages at 5 nmol after 24 hrs by light microscopic analysis; assay type: functional, tissue-based; conditions: Gallus gallus; summary of the method: as §3
Chorioallantoic membrane [21] = experiment: Antiangiogenic activity in Leghorn chicken embryo chorioallantoic membrane assessed as reduction in diameter of main blood vessel at 5 nmol after 24 hrs by light microscopic analysis; assay type: functional, tissue-based; conditions: Gallus gallus; summary of the method: as §3
Chorioallantoic membrane [22] = experiment: Antiangiogenic activity in Leghorn chicken embryo chorioallantoic membrane assessed as reduction in blood vessel area at 5 nmol after 6 hrs by light microscopic analysis relative to control; assay type: functional, tissue-based; conditions: Gallus gallus
Summary of the method: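 The CAM assay was run with topical application into a silicon foil ring atop the CAM of fertilized chicken eggs. Area covered by blood vessels was quantified by fractal analysis relative to control.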

Chorioallantoic membrane [23] = experiment: Antiangiogenic activity in Leghorn chicken embryo chorioallantoic membrane assessed as effect on blood vessel length at 5 nmol after 6 hrs by light microscopic analysis; assay type: functional, tissue-based; conditions: Gallus gallus; summary of the method: as §3
518A2 [24] = experiment: Induction of apoptosis in human 518A2 cells assessed as accumulation at subG1 phase; assay type: functional, cell-based
518A2 [25] = experiment: Induction of cell cycle arrest in human 518A2 cells; assay type: functional, cell-based
HT-29 [26] = experiment: Cell cycle arrest in human HT-29 cells assessed as accumulation of cells at G2/M phase after 24 hrs by propidium iodide staining-based flow cytometric analysis; assay type: functional
Chorioallantoic membrane [27] = experiment: Antiangiogenic activity in Leghorn chicken embryo chorioallantoic membrane assessed as disruption of smaller blood vessels at 5 nmol after 24 hrs by light microscopic analysis; assay type: functional, tissue-based; conditions: Gallus gallus; summary of the method: as §3

Compound: N#CC1=C(N)Oc2c(cc(Cl)c3ccccc23)C1c1ccccc1Cl (stereo not drawn)
Activity (518A2 [1]): Dose-dependent effect | IC50 (518A2 [1]): 9910 nM | IC50 (HT-29 [2]): 2030 nM | IC50 (A2780): 912 nM | IC50 [3]: 973 nM

Compound: CSc1ccc(C2C(C#N)=C(N)Oc3c2cc(Cl)c2ccccc32)cc1 (stereo not drawn)
Activity (518A2 [1]): Dose-dependent effect | IC50 (518A2 [1]): 1350 nM | IC50 (HT-29 [2]): 1540 nM | IC50 (A2780): 1070 nM | IC50 [3]: 1290 nM

Compound: N#CC1=C(N)Oc2c(cc(Cl)c3ccccc23)C1c1cccc(Br)c1 (stereo not drawn)
Activity (518A2 [1]): Dose-dependent effect | IC50 (518A2 [1]): 229 nM | IC50 (HT-29 [2]): 245 nM | IC50 (A2780): 155 nM | IC50 [3]: 166 nM

More lines, in order of falling IC50 (HT-29 [2]), values ahead:

IC50 (HT-29 [2]): 1230 nM | IC50 (A2780): 759 nM
Compound: N#CC1=C(N)Oc2c(ccc3ccccc23)C1c1ccc(C#N)cc1 (stereo not drawn)
Activity (518A2 [1]): Dose-dependent effect | IC50 (518A2 [1]): 939 nM | IC50 [3]: 774 nM

IC50 (HT-29 [2]): 188 nM | IC50 (A2780): 160 nM
Compound: COc1c(Br)cc(C2C(C#N)=C(N)Oc3c2cc(Cl)c2ccccc32)cc1Br (stereo not drawn)
Activity (518A2 [1]): Dose-dependent effect | IC50 (518A2 [1]): 144 nM | IC50 [3]: 168 nM

IC50 (HT-29 [2]): 67.3 nM | IC50 (A2780): 49.9 nM | IC50 (DLD-1): 69.4 nM | IC50 (PANC-1): 54.9 nM | IC50 (HCT-116): 73.5 nM
Compound: N#CC1=C(N)Oc2c(cc(Cl)c3ccccc23)C1c1cccc(C#N)c1 (stereo not drawn)
Activity (518A2 [1]): Dose-dependent effect | IC50 (518A2 [1]): 60.5 nM | IC50 [3]: 56.7 nM | IC50 (EA.hy 926): 78.6 nM | IC50 [4]: 55.9 nM | IC50 [5]: 58.1 nM | Activity (HT-29 [6]): 19.8% | Activity (HT-29 [7]): 27.8% | Activity (HT-29 [8]): 27% | Activity (HT-29 [9]): 51.7% | Activity (HT-29 [10]): 22.2% | Activity (HT-29 [11]): 13% | Activity (HT-29 [12]): 16.1% | Activity (HT-29 [13]): 9.1% | Activity (HT-29 [14]): 8.5% | Activity (HT-29 [15]): 12.3% | Activity (HT-29 [16]): 40.9% | Activity (HT-29 [17]): 51.6% | Activity (Chorioallantoic membrane [18]): Active | Activity (Chorioallantoic membrane [19]): Active | Activity (Chorioallantoic membrane [20]): inactive | Activity (Chorioallantoic membrane [21]): Active | Activity (Chorioallantoic membrane [22]): inactive | Activity (Chorioallantoic membrane [23]): inactive | Activity (518A2 [24]): Active | Activity (518A2 [25]): inactive | Activity (HT-29 [26]): Dose-dependent effect | Activity (Chorioallantoic membrane [27]): inactive
